Measured values reported in ChEMBL document CHEMBL1123065, “Sleep-inducing N-alkyl-5-[m-(trifluoromethyl)phenyl]-5-hydroxy-2-pyrrolidinones and N-alkyl-3-(trifluoromethyl)cinnamamides” (J Med Chem, 1985).
Activity calls are given as the source filed them. The calls are words filed in the database; no cut-off is given here.

What was measured:
[1] = test system: Monkey; assay: Ratio of the oral dose of the test compound relative to that of methaqualone (15 mg/kg, po) to induce sleep in Cebus monkey; assay type: functional
In short: (§1)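 Cebus monkeys restrained in chairs within sound-attenuated cubicles; dosing per os at 5:00 p.m., five channels recorded, EEG over 13.5 h, Monday–Thursday, visually scored. Each animal its own control versus last 15 control nights (intragastric carboxymethylcellulose placebo). Value is oral dose of test substance relative to methaqualone 15 mg/kg po inducing sleep in the same monkey; NA = no sleep at any dose.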

[2] = test system: Mus musculus; assay: Ability to produce neurological deficit in the rotarod test (10 mice were used per dose, ip); assay type: functional
In short: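 Rotarod method of ref 10, intraperitoneal dosing, 10 mice per dose; neurological deficit scored and ND50 (mg/kg ip) derived.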

[3] = test system: Mus musculus; assay: Effective dose against Mice ataxia, ip administration; assay type: functional
In short: (§2)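 Mouse behaviour after ip dosing assessed by a modification of the method of ref 7; ataxia, docility and loss of righting reflex scored, 10 mice per dose, ED50 in mg/kg ip.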

[4] = test system: Mus musculus; assay: Anticonvulsant activity against N-sulfamoylhexahydrozepine (10 mice were used per dose, ip); assay type: functional
In short: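 Mice given compound ip, 10 per dose, then challenged with N-sulfamoylhexahydroazepine by methods of ref 9; ED50 (mg/kg ip) for protection determined.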

[5] = test system: Mus musculus; assay: Ability to reinduce anesthesia (70 mg/kg, iv) following recovery of loss of righting reflex obtained with hexobarbital.; assay type: functional
[6] = test system: Mus musculus; assay: Effective dose against loss of righting reflex in mice (10 mice per dose, ip); assay type: functional; in short: as §2
[7] = Lethal dose was obtained by 2-h post administration (ip), using four male Royal Hart Wistar rats; assay type: toxicity, organism-based; conditions: rat, in vivo
In short: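 Male Royal Hart Wistar rats, 136-160 g, housed in pairs in wire cages, given compound ip; deaths read 2 h after dosing, four rats per compound; LD50 estimated by probit analysis.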

[8] = test system: Mus musculus; assay: Effective dose against Mice docility, ip administration; assay type: functional; in short: as §2
[9] = Ratio of the oral dose of the test compound relative to that of methaqualone (15 mg/kg, po) to induce sleep in Cebus monkey; NA is Not Active.; assay type: functional, organism-based; in short: as §1
[10] = test system: Mus musculus; assay: Effective dose against loss of righting reflex in mice;10 mice per dose(ip); assay type: functional; in short: as §2
[11] = Ratio of the oral dose of the test compound relative to that of methaqualone (15 mg/kg, po) to induce sleep in Cebus monkey;NA is Not Active.; assay type: functional, organism-based; in short: as §1

Row | Structure (SMILES) | Sleep ratio [1] | ND50 [2] [mg/kg] | ED50 [3] [mg/kg] | ED50 [4] [mg/kg] | RD50 [5] [mg/kg] | ED50 [6] [mg/kg] | LD50 at 2 h [7] [mg/kg] | ED50 [8] [mg/kg] | Ratio [9] | ND50 [10] [mg/kg] | Ratio [11]
1 | CN1C(=O)CCC1(O)c1cccc(C(F)(F)F)c1 (stereo not drawn) | 1 | 106.5 | 129 | 51.6 | 45.1 | 133 | 367 | 93.8 |  |  | 
2 | CN1C(=O)CCC1(O)c1ccc(C(F)(F)F)cc1 (stereo not drawn) |  | 140.5 | > 200 | 132 | >200 | > 200 | > 400 | > 200 |  |  | 
3 | CN(C)C(=O)CCC(=O)c1cccc(C(F)(F)F)c1 |  | >37.5 | > 50 | > 37.5 | 127.6 | > 50 | 300 | > 50 |  |  | 
4 | Cc1cccc(C2(O)CCC(=O)N2C)c1 (stereo not drawn) |  | 111.5 | 93 | 60.9 | 49.5 | 138 | 300 | 81.5 | inactive |  | 
5 | CC(C)CNC(=O)CCC(=O)c1cccc(C(F)(F)F)c1 |  | >200 | > 200 | > 200 | >200 | > 200 | 162 | > 200 |  |  | 
6 | CNC(=O)/C=C(\C)c1cccc(C(F)(F)F)c1 |  | >75 | 87.5 | > 75 | 56.3 | > 100 | > 400 | 87.5 |  |  | 
7 | CCC(C)NC(=O)CCC(=O)c1cccc(C(F)(F)F)c1 (stereo not drawn) |  | >150 | > 200 | > 200 | >50 | > 200 | 300 | > 200 |  |  | 
8 | O=C(/C=C/c1ccccc1)NCCO [IDROCILAMIDE] |  | >200 | 183 | 117 | 75 | > 200 | > 400 | 183 |  |  | 
9 | CNC(=O)/C=C/c1cccc(C(F)(F)F)c1 | 0.5 | 149 | 120 | 84.1 | 76.3 | 200 | 275 | 92.9 |  |  | 
10 | CN(C)C(=O)/C=C/c1cccc(C(F)(F)F)c1 |  |  | > 75 |  | >75 |  | 300 |  |  | >75 | 
11 | CCCCN1C(=O)CCC1(O)c1cccc(C(F)(F)F)c1 (stereo not drawn) |  | >200 | > 200 | 183 | 150 | > 200 | > 400 | > 200 |  |  | inactive
12 | CN1CCN(C(=O)CCC(=O)c2cccc(C(F)(F)F)c2)CC1 |  | >37.5 | > 50 | > 37.5 | >37.5 | > 50 | > 400 | > 50 |  |  | 
13 | CCN1C(=O)CCC1(O)c1cccc(C(F)(F)F)c1 (stereo not drawn) |  | >75 | > 100 | > 75 | 68.8 | > 100 | > 400 | > 100 | inactive |  | 
